What was measured:
[1] = Ratio of drug level from brain to plasma in Sprague-Dawley rat at 10 mg/kg, iv measured at 2 hrs; assay type: ADME, organism-based; parameters: dose 10 mg/kg, route intravenous; details: read-out: BPR
Procedure, shortened: (§1)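 Rats fasted 12 h, then dosed orally by gavage or by bolus tail-vein injection at 2 ml/kg. Compound given as a 5 mg/ml solution in N-methyl-2-pyrrolidone/Tween 80/water (1:2:7). Samples taken at various times (n = 5) and stored at −70 °C. Plasma deproteinized with acetonitrile containing carbamazepine internal standard, then quantified by LC-MS/MS.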

[2] = Ratio of drug level from brain to plasma in Sprague-Dawley rat at 10 mg/kg, po measured at 2 hrs; assay type: ADME, organism-based; parameters: dose 10 mg/kg, route oral; details: read-out: BPR; procedure, shortened: as §1
[3] = Drug uptake in Sprague-Dawley rat brain at 10 mg/kg, iv measured at 2 hrs; assay type: ADME, organism-based; parameters: dose 10 mg/kg, route intravenous; details: read-out: Drug uptake; procedure, shortened: as §1
[4] = Plasma concentration in Sprague-Dawley rat at 10 mg/kg, po measured at 2 hrs; assay type: ADME, organism-based; parameters: dose 10 mg/kg, route oral; procedure, shortened: as §1
[5] = Plasma concentration in Sprague-Dawley rat at 10 mg/kg, iv measured at 2 hrs; assay type: ADME, organism-based; parameters: dose 10 mg/kg, route intravenous; procedure, shortened: as §1
[6] = Drug excretion in Sprague-Dawley rat at 10 mg/kg, po; assay type: ADME, organism-based; parameters: dose 10 mg/kg, route oral; details: in vivo, read-out: Ae; procedure, shortened: as §1
[7] = Drug excretion in Sprague-Dawley rat at 10 mg/kg, iv; assay type: ADME, organism-based; parameters: dose 10 mg/kg, route intravenous; details: in vivo, read-out: Ae; procedure, shortened: as §1
[8] = Clearance in Sprague-Dawley rat at 10 mg/kg, iv; assay type: ADME, organism-based; parameters: dose 10 mg/kg, route intravenous; details: in vivo; procedure, shortened: as §1
[9] = Cmax in Sprague-Dawley rat at 10 mg/kg, po; assay type: ADME, organism-based; parameters: dose 10 mg/kg, route oral; details: in vivo; procedure, shortened: as §1
[10] = Terminal half life in Sprague-Dawley rat at 10 mg/kg, iv; assay type: ADME, organism-based; parameters: dose 10 mg/kg, route intravenous; details: in vivo, read-out: beta t1/2; procedure, shortened: as §1
[11] = AUC (0 to infinity) in Sprague-Dawley rat at 10 mg/kg, iv; assay type: ADME, organism-based; parameters: time infinity, dose 10 mg/kg, route intravenous; details: plasma
[12] = test system: Mus musculus; test: Antiobesity activity in B6.V/J ob/ob mouse assessed as change in gonadal adipose tissue weight at 5 mg/kg, po bid measured after 14 days (reference value: 3.599 +/- 0.155 g); assay type: functional
[13] = test system: Mus musculus; test: Antiobesity activity in B6.V/J ob/ob mouse assessed as change in kidney weight at 50 mg/kg, po bid measured after 14 days (reference value: 0.339 +/- 0.009 g); assay type: functional
[14] = test system: Mus musculus; test: Antiobesity activity in B6.V/J ob/ob mouse assessed as change in kidney weight at 5 mg/kg, po bid measured after 14 days (reference value: 0.339 +/- 0.009 g); assay type: functional
[15] = test system: Mus musculus; test: Antiobesity activity in B6.V/J ob/ob mouse assessed as change in heart weight at 50 mg/kg, po bid measured after 14 days (reference value: 0.150 +/- 0.003 g); assay type: functional
[16] = test system: Mus musculus; test: Antiobesity activity in B6.V/J ob/ob mouse assessed as change in thymus weight at 50 mg/kg, po bid measured after 14 days (reference value: 0.029 +/- 0.006 g); assay type: functional
[17] = test system: Mus musculus; test: Antiobesity activity in B6.V/J ob/ob mouse assessed as change in thymus weight at 5 mg/kg, po bid measured after 14 days (reference value: 0.029 +/- 0.006 g); assay type: functional
[18] = test system: Mus musculus; test: Antiobesity activity in B6.V/J ob/ob mouse assessed as change in spleen weight at 25 mg/kg, po bid measured after 14 days (reference value: 0.097 +/- 0.052 g); assay type: functional
[19] = test system: Mus musculus; test: Antiobesity activity in B6.V/J ob/ob mouse assessed as change in spleen weight at 5 mg/kg, po bid measured after 14 days (reference value: 0.097 +/- 0.052 g); assay type: functional
[20] = test system: Mus musculus; test: Antiobesity activity in B6.V/J ob/ob mouse assessed as change in liver weight at 25 mg/kg, po bid measured after 14 days (reference value: 3.396 +/- 0.162 g); assay type: functional
[21] = test system: Mus musculus; test: Antiobesity activity in B6.V/J ob/ob mouse assessed as inhibition of food intake at 25 mg/kg, po bid measured after 14 days relative to vehicle-treated control; assay type: functional; details: 336 h
[22] = test system: Mus musculus; test: Antiobesity activity in B6.V/J ob/ob mouse assessed as inhibition of food intake at 50 mg/kg, ip measured up to 6 hrs relative to vehicle-treated control; assay type: functional; details: route intraperitoneal
Procedure, shortened: (§2)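 Male mice were acclimated 1 week at 23 ± 3 °C and 50 ± 20% humidity, then fasted 24 h. They were dosed once intraperitoneally with vehicle or compound: 50 mg/kg in C57BL/6, or 12.5, 25 or 50 mg/kg in B6.V-Lep^ob/J. Food intake was measured at 2, 6 and 12 h versus vehicle control.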

[23] = test system: Mus musculus; test: Antiobesity activity in B6.V/J ob/ob mouse assessed as inhibition of food intake at 50 mg/kg, ip measured up to 12 hrs relative to vehicle-treated control; assay type: functional; details: route intraperitoneal; procedure, shortened: as §2
[24] = test system: Mus musculus; test: Antiobesity activity in B6.V/J ob/ob mouse assessed as inhibition of food intake at 25 mg/kg, ip measured up to 6 hrs relative to vehicle-treated control; assay type: functional; details: route intraperitoneal; procedure, shortened: as §2
[25] = test system: Mus musculus; test: Antiobesity activity in B6.V/J ob/ob mouse assessed as inhibition of food intake at 12.5 mg/kg, ip measured up to 12 hrs relative to vehicle-treated control; assay type: functional; details: route intraperitoneal; procedure, shortened: as §2
[26] = test system: Mus musculus; test: Antiobesity activity in C57BL/6 mouse assessed as inhibition of food intake at 50 mg/kg, ip measured after 2 to 12 hrs relative to vehicle-treated control; assay type: functional; details: C57BL/6, ip, route intraperitoneal; procedure, shortened: as §2
[27] = target: T1, Alpha-2A adrenergic receptor (Homo sapiens, UniProt P08913); test: Binding affinity to adrenergic alpha2A receptor (unknown origin)
T1 sequence (P08913 whole entry): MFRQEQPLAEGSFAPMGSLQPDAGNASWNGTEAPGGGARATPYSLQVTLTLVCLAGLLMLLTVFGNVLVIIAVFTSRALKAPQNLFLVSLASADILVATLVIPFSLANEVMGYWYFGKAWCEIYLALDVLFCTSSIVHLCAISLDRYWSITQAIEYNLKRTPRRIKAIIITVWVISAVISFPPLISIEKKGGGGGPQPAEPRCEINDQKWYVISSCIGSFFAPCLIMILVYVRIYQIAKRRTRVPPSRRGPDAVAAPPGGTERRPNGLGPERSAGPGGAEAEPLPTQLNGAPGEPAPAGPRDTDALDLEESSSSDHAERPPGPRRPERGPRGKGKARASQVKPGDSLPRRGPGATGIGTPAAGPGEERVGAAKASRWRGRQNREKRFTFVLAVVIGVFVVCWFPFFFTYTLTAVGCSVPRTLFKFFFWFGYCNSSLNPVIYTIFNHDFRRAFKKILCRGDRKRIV

[28] = target: 5-hydroxytryptamine receptor 6 (Homo sapiens, UniProt P50406); test: Displacement of [3H]-LSD from human recombinant 5HT-6 receptor expressed in CHOK1 cell membranes after 60 mins; parameters: species or system CHO-K1
Sequence of 5-hydroxytryptamine receptor 6 (P50406 whole entry): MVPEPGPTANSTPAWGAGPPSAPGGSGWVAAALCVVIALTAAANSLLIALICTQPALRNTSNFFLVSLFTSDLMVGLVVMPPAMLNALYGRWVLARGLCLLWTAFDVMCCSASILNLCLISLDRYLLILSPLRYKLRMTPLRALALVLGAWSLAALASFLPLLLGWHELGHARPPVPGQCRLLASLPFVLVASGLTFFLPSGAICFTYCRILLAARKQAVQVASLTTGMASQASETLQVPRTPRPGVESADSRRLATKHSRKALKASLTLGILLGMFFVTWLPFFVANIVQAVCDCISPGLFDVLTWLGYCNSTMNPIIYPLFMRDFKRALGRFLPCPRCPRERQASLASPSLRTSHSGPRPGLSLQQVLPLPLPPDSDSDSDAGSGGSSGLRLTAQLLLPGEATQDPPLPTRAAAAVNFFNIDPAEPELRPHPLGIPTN
Procedure, shortened: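 CHO-K1 membranes expressing human 5-HT6 incubated with 1 nM [3H]LSD for 60 min at 27 °C in 50 mM Tris-HCl pH 7.4 containing 4 mM CaCl2 and 0.1% ascorbic acid. Terminated by filtration on glass-fiber filters presoaked in 0.5% PEI. Methiothepin defined nonspecific binding.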

[29] = species on record: Homo sapiens; test: Selectivity ratio of IC50 for human recombinant 5HT-2B receptor to IC50 for human recombinant 5HT-2C receptor
[30] = species on record: Homo sapiens; test: Selectivity ratio of IC50 for human recombinant 5HT-2B receptor to IC50 for human recombinant 5HT-2A receptor

Work on `Cl.Clc1cccc(Nc2nc(Cc3ccccc3)nc3c2CCNCC3)c1` yielded a Kp at 2 h [1] of 9.33, a Kp at 2 h [2] of 0.66 and a concentration at 2 h [3] of 1480 ng/mL. For the same molecule, the concentration at 2 h [4] was 50 ng/mL, the concentration at 2 h [5] was 190 ng/mL and the dose excreted [6] was 0.03%. The dose excreted [7] was 0.03%, the clearance [8] was 97.2 mL/min/kg and the Cmax [9] was 70 ng/mL. It also gave a half-life [10] of 2.25 h, an AUC(0-inf) [11] of 1910 ng·h/mL and an Activity [12] of 3.776 g. The Activity [13] was 0.35 g, the Activity [14] was 0.329 g and the Activity [15] was 0.17 g. It also gave an Activity [16] of 0.04 g, an Activity [17] of 0.033 g and an Activity [18] of 0.111 g. For the same molecule, the Activity [19] was 0.057 g, the Activity [20] was 3.173 g and the inhibition in vivo at 25 mg/kg [21] was 15.2%. For the same molecule, the inhibition in vivo at 50 mg/kg [22] was 98.6%, the inhibition in vivo at 50 mg/kg [23] was 93.3% and the inhibition in vivo at 25 mg/kg [24] was 90.2%. It also gave an inhibition in vivo at 12.5 mg/kg [25] of 47.8%, an inhibition in vivo at 50 mg/kg [26] of 76.6% and an IC50 [27] of over 10000 nM. For the same molecule, the IC50 [28] was 21.8 nM, the Ratio IC50 [29] was 8.1 and the Ratio IC50 [30] was 4.2.

Reference: ChEMBL document CHEMBL2390866, “Novel pyrimidoazepine analogs as serotonin 5-HT(2A) and 5-HT(2C) receptor ligands for the treatment of obesity” (Eur J Med Chem, 2013)
